Compound activity deposited in PubChem BioAssay by several laboratories.
Hits are enriched below; roughly 1.3% of the tested compounds scored in any of these assays.
TAG inh – triacylglycerol accumulation inhibition; H9c2 cells, Nile Red lipid (TAG) fluorescence; cells loaded with 200 µM oleic acid; inhibition, % at 12.5 µM; hit rate 0.66% among 230,000; AID 651582;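 active = pattern-corrected inhibition of lipid staining of at least 50% with the nuclear-stain viability signal not falling by more than 50%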
Efflux pump mplx – blocks antifungal efflux pumps in multiplex yeast assay; inhibition, % at 10 µM; S. cerevisiae Candida pump triplex, Nile Red efflux; hit rate 0.44% among 330,000;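 active = plate passing quality check with inhibition over a set limit, or well fluorescence over plate mean plus 4 SD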;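 also: Nile Red retained in pooled yeast measured as flow cytometry median fluorescence; higher means more Nile Red kept so more efflux inhibition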
MT1-MMP act inh – inhibitors of human MT1-MMP activation; GFP/RFP ratio change, % at 20 µM; hit rate 0.061% among 360,000; HT1080 RFP-PRO-GFP cells, GFP/RFP ratio fluorescence, overnight; percent of plate control window, DMSO zero; P50281; AID 651647;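 active = GFP/RFP ratio change of at least 30% with cell ATP level not reduced by more than half and red fluorescence within 50% of control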
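Assay system: HT1080 cells carrying an RFP-PRO-GFP reporter | Dosing: Single dose of 20 µM compound, 1% DMSO final | Incubation: Cells overnight before dosing, compound overnight, 37 °C, 5% CO2 | Evaluation: GFP/RFP fluorescence ratio | Control set: DMSO and RFP-L50D-GFP cell wells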
HGIII-sPLA2 inh – Inhibits HGIII-sPLA2 liposome hydrolysis, primary screen; hit rate 0.56% among 370,000; QFRET BODIPY PC-A2 liposome hydrolysis, fluorescence; inhibition, % at 12.2 µM; Q9NZ20;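 active = inhibition above mean plus 3 SD of compounds lying within the high and low control bounds, cut at about 19% in these data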
Target sequence (Q9NZ20 whole entry, looked up): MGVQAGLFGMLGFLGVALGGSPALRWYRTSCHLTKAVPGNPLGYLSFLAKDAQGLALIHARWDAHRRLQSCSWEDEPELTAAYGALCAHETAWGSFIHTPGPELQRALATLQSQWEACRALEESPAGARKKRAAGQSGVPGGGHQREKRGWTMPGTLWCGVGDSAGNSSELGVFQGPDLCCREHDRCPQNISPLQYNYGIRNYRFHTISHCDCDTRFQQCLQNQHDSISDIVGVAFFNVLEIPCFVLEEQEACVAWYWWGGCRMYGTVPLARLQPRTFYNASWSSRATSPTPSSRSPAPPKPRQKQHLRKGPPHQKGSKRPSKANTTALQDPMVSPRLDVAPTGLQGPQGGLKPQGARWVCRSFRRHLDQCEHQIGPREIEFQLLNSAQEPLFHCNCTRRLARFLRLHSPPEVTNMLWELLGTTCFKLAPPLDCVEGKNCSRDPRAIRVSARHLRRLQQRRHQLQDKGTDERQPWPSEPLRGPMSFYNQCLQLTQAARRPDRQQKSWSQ
sPLA2 confirm – human GIII-sPLA2 inhibition, confirmation. shares compounds with HGIII-sPLA2 inh. hit rate 34% among 2,000. recombinant hGIII-sPLA2, BODIPY PC-A2 QFRET fluorescence. inhibition, % at 12.2 µM;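 active = mean inhibition across triplicates above the hit cutoff set in the earlier primary screen, cut at about 19% in these data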
535nm interf – optically interferes with 535nm fluorescence in sPLA2 counter-screen; shares compounds with HGIII-sPLA2 inh; BODIPY FL product fluorescence interference, QFRET; inhibition, % at 12.2 µM; hit rate 8.5% among 2,000; AID 743282;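 active = average inhibition above the solvent-only control mean plus 3 SD, cut at about 6% in these data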
BODIPY interf DR – interferes with 535nm fluorescence in dose response counter-screen. shares compounds with HGIII-sPLA2 inh. BODIPY FL product fluorescence interference, cell-free. IC50, µM. 240 tested, under 10 active. AID 743455;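 active = IC50 at or below 10 µM; inactive = IC50 above 10 µM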
Hits are given with their value; i = inactive; nt = no result given.

SMILES	TAG inh	Efflux pump mplx	MT1-MMP act inh	HGIII-sPLA2 inh	sPLA2 confirm	535nm interf	others
C/C(=N\NC(=O)c1ccc(N(C)C)cc1)c1ccc(C)c(C)c1	nt	i	i	31	i	i
C[C@@H]1ON(C)[C@H]2C[C@H]3c4[nH]c5c(-c6ccc(C(F)(F)F)cc6)cccc5c4CCN3C(=O)[C@@H]12	nt	nt	nt	i	nt	nt
Cc1nn(-c2ccccc2)c(C)c1/C=N/Nc1nc2ccccc2[nH]1	i	i	i	i	nt	nt
CSc1ccc(CNc2ccc(C)cc2)cc1	nt	i	i	22	i	i
Cc1ccccc1C(=O)n1ccc2ccc(-c3ccc4ccn(Cc5ccc(C#N)cc5)c4c3)cc21	nt	nt	nt	i	nt	nt
COc1cccc(C(=O)Nc2c[nH]c(=O)[nH]c2=O)c1	i	i	i	21	i	i
COCCNC(=S)N/N=C(\C)c1ccccc1OC	nt	i	i	i	nt	nt
S=c1[nH]nc(Cc2ccc(Cl)cc2)o1	i	i	i	22	i	i
COc1ccc([C@@]23CCN=C2c2[nH]c4ccccc4c2CCN3)c(N)c1	nt	nt	nt	i	nt	nt
COc1ccc2c(=O)cc(-c3cccnc3)oc2c1OC	nt	i	i	20	i	i
Cc1ccc(NC(=S)NNC(=O)c2nn(C)c(C)c2Cl)cc1	i	i	i	38	48	i	BODIPY interf DR=i
CCC(NC(=O)Cn1c(-c2ccccc2)cc(C(C)=O)c1C)c1ccccc1 (configuration not stated)	nt	nt	nt	i	nt	nt
CCCc1cc(C(=O)NNC(=S)NCC2CCCO2)cs1 (configuration not stated)	nt	i	i	23	i	i
COc1cc(OC)c2c(-c3ccccc3)cc(=O)oc2c1C(CC(=O)N1CCCC1)c1ccc2c(c1)OCO2 (configuration not stated)	i	nt	i	i	nt	nt
COc1cc(C)ccc1OCCOc1c(C)cc(Cl)cc1Cl	nt	i	i	i	nt	nt
O=C1c2ccccc2C(c2nnnn2-c2ccc3c(c2)OCCO3)N1Cc1cccs1 (configuration not stated)	nt	nt	i	i	nt	nt
COc1cccc(Sc2ccccc2CN(C)C)c1	i	i	i	20	i	i
CCCC[C@H]1C2CC(OC(=O)Nc3ccc(F)cc3)C(C2)[C@H]2CCCCN21 (some centres not stated)	nt	nt	nt	i	nt	nt
Cc1c(C#N)c(=O)c(-[n+]2ccccc2)c([S-])n1-c1ccc(Cl)cc1	i	i	i	i	nt	nt
CCc1c(-c2n[nH]c(=S)n2Cc2ccccc2)csc1C	nt	i	i	20	33	i	BODIPY interf DR=i
Cc1ccc2nc(-c3ccccn3)c(Nc3ccccc3C)n2c1	i	i	i	27	24	i
NC(=O)C1(Nc2ccc(-c3ccc(Br)cc3)cc2)CCCC1	i	nt	i	20	i	i
Cc1onc(-c2ccc(Cl)cc2)c1-c1ccn(S(=O)(=O)c2cccc(Cl)c2)n1	nt	nt	nt	i	nt	nt
CCCCCc1ccc(OCCCC[n+]2ccccc2)c(CCCCC)c1	i	i	i	nt	nt	nt
Cc1oc2ccc(NS(=O)(=O)c3ccc(F)cc3)cc2c1C(=O)O	nt	i	i	i	nt	nt
SMILES	TAG inh	Efflux pump mplx	MT1-MMP act inh	HGIII-sPLA2 inh	sPLA2 confirm	535nm interf	others
C=CCNC(=S)NNC(=O)c1cccn(Cc2ccc(Cl)cc2Cl)c1=O	nt	i	i	26	22	i
O=C(O)C1CC=CCC1C(=O)N1CCN(c2nc(-c3ccccc3Cl)c3cc(Br)ccc3n2)CC1 (configuration not stated)	nt	i	i	24	i	i
Cc1ccc(C)c(OCCCCN2CCCCC2)c1	nt	i	i	21	i	i
O=C(NN1CCCCC1)c1cnn2c(C(F)F)cc(-c3ccccc3)nc12	i	i	i	i	nt	nt
NC(=O)C1CC(=O)N(c2ccc(OCc3ccc(Cl)c(Cl)c3)cc2)C1 (configuration not stated)	i	nt	i	21	i	i
COc1ccc2c(c1)c[n+](C)c1c3cc(OC)c(OC)cc3ccc21	nt	nt	i	27	36	i	BODIPY interf DR=i
CC(=O)N/C(=C\c1ccccc1)C(=O)OCC(=O)N(CC(C)C)c1c(N)n(Cc2ccccc2)c(=O)[nH]c1=O	i	i	i	i	nt	nt
Cc1cccc(C(=O)N[C@H]2CC[C@@]34CCCN3C(=O)CCC[C@H]4[C@H]2C)c1	nt	nt	nt	i	nt	nt
C=CCN1[C@@H](C)COc2cc(N3CCCC3)ccc2S1(=O)=O	nt	nt	nt	i	nt	nt
COc1ccc(NC(=S)Nc2ccc3nccnc3c2)cc1	nt	i	i	23	i	i
CCC(=O)Nc1ccc2c(c1)C(=O)N(C)[C@@H]1CC[C@@H](CC(=O)NCc3ccc(OC)cc3)O[C@H]1CO2	nt	nt	nt	19	i	i
C/C(=N\NC(=S)NC1CCCCC1)c1ccc(C#N)cc1	nt	i	i	26	i	i
O=C(Nc1c(-c2ccccc2)nc2ncccn12)c1ccccc1	nt	nt	nt	i	nt	nt
O=C(NCCCN1CCOCC1)NC1CCCCC1	i	i	i	i	nt	nt
Cc1ccc(C)c(-n2cc[nH]c2=S)c1	nt	i	i	20	i	i
CCn1nc(C)c(CN2CCC(Oc3ccc(C(=O)N4CCCC4)cc3)CC2)c1C	nt	i	i	i	nt	nt
C=CCn1c(CSCc2ccc(F)cc2)n[nH]c1=S	nt	i	i	i	nt	nt
Cc1ccc(NC(=S)NNC(=O)c2c(Cl)c(C)nn2C)cc1	nt	i	i	i	nt	nt
CCN1/C(=C/C=C/C=C/C=C/c2sc3ccccc3[n+]2CC)Sc2ccccc21	nt	i	i	i	nt	nt
O=C(Nc1ccc(Cl)cc1C(=O)N1CCCCC1)c1ccco1	nt	i	i	i	nt	nt
COC(=O)[C@]1(C#N)CC(=O)N(C)[C@@H]1c1ccccc1	nt	nt	nt	i	nt	nt
COc1ccc(C=C2NC(=S)NC2=O)cc1	i	nt	i	25	i	i
O=C(O)c1ccccc1C(=O)Nc1ccc(S(=O)(=O)NC2CCCCC2)cc1	nt	i	i	20	i	i
Cc1ccc(S(=O)(=O)c2ccc(Cl)cc2)cc1S(N)(=O)=O	nt	i	i	i	nt	nt
O=C(CCNC(=O)c1ccccc1Cl)Nc1cc(C(F)(F)F)ccc1Cl	nt	i	i	21	i	i
SMILES	TAG inh	Efflux pump mplx	MT1-MMP act inh	HGIII-sPLA2 inh	sPLA2 confirm	535nm interf	others
CN1C(=O)c2cc(NC(=O)Cc3ccccc3)ccc2OC[C@H]2O[C@H](CC(=O)O)CC[C@H]21	nt	nt	nt	i	nt	nt
CCCCSc1nnc([C@@H](NC(=O)OC(C)(C)C)C(C)C)o1	nt	i	i	i	nt	nt
O=C(O)c1cc(O)ccc1N=Nc1ccccc1	nt	i	i	20	i	i
CCC(=O)Nc1cccc(NC(=S)NC(=O)c2ccc(Cl)cc2Cl)c1	i	i	i	21	i	i
COC(=O)c1cccc(NC(=O)NC23CC4CC(CC(C4)C2)C3)c1	i	i	i	i	nt	nt
Cc1ccc(-c2ccc(=O)n(CC(=O)NCCC(C)C)n2)cc1	nt	i	i	i	nt	nt
Clc1cccc(Cl)c1CSc1nnc2ccccn12	nt	i	i	19	i	i
